Laboratory results: ChEMBL document CHEMBL4033712, “Synthesis and biological evaluation of new C-12(α/β)-(N-) sulfamoyl-phenylamino-14-deoxy-andrographolide derivatives as potent anti-cancer agents” (Bioorg Med Chem Lett, 2017)

What was measured:
SK-OV-3 = assay: Growth inhibition of human SKOV3 cells incubated for 48 hrs by sulforhodamine B assay; format: functional; details: SK-OV-3, 48 h; for CC50: read-out: LC50 (the source's name)
Method in brief: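 NCI 60 human tumour cell line panel, five-dose study at 0.01, 0.1, 1, 10 and 100 µM, 48 h incubation. Sulforhodamine B protein-binding dye end point. GI50 (50% decrease in net cell growth), TGI (total growth inhibition) and LC50 (net 50% loss of initial cells) read from log concentration versus % growth inhibition curves.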

NHDF = assay: (§1) Growth inhibition of human NHDF after 72 hrs by CellTiter-Glo luminescent cell viability assay; format: cell-based; details: nhdf, 72 h
Malme-3M = assay: Growth inhibition of human MALME-3M cells incubated for 48 hrs by sulforhodamine B assay; format: functional
Method in brief: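 NCI-60 five-dose screen at 0.01, 0.1, 1, 10 and 100 µM, 48 h incubation, sulforhodamine B end point. GI50 (50% decrease in net growth), TGI (total growth inhibition) and LC50 (net 50% loss of initial cells) taken from log concentration versus % growth inhibition curves.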

[1] = as §1; format: cell-based; details: NHDF cells

Compound | GI50 (SK-OV-3) [µM] | TGI (SK-OV-3) [µM] | CC50 (SK-OV-3) [µM] | growth inhibition (GI) (NHDF) | GI50 (Malme-3M) [µM] | TGI (Malme-3M) [µM] | CC50 (Malme-3M; read-out: LC50 (the source's name)) [µM] | GI50 at 72 h [1] [µM] | LC50 (NHDF) [µM]
C=C1CC[C@@H]2[C@](C)(COC(C)=O)[C@H](OC(C)=O)CC[C@@]2(C)[C@H]1CC(Nc1ccc(S(=O)(=O)Nc2nccs2)cc1)C1=CCOC1=O (stereo partly drawn) | 14.4 | 27.8 | 53.5 | – | – | – | – | – | –
C=C1CC[C@@H]2[C@](C)(COC(C)=O)[C@H](OC(C)=O)CC[C@@]2(C)[C@H]1CC(Nc1ccc(S(=O)(=O)Nc2ncccn2)cc1)C1=CCOC1=O (stereo partly drawn) | 6.27 | 18.3 | 42.8 | Non-Toxic | – | – | – | – | –
C=C1CC[C@@H]2[C@](C)(COC(C)=O)[C@H](OC(C)=O)CC[C@@]2(C)[C@H]1CC(Nc1ccc(S(=O)(=O)Nc2cc(C)on2)cc1)C1=CCOC1=O (stereo partly drawn) | 11 | 23.1 | 48.6 | – | 1.89 | 4 | – | – | –
C=C1CC[C@@H]2[C@](C)(COC(C)=O)[C@H](OC(C)=O)CC[C@@]2(C)[C@H]1CC(Nc1ccc(S(=O)(=O)Nc2ccc(Cl)nn2)cc1)C1=CCOC1=O (stereo partly drawn) | 4.05 | 12.3 | 35 | – | 1.72 | 3.9 | 8.84 | 1.54 | 3.496358
C=C1CC[C@@H]2[C@](C)(COC(C)=O)[C@H](OC(C)=O)CC[C@@]2(C)[C@H]1CC(Nc1ccc(S(=O)(=O)Nc2nccc(C)n2)cc1)C1=CCOC1=O (stereo partly drawn) | 12.7 | 25.3 | 50.3 | – | – | – | – | – | –
